# In the library only some 3% were active in any assay of this set; here they are far more common.
# SENP1 inh – blocks the human SENP1 SUMO protease catalytic domain. Q9P0U3. recombinant SENP1 catalytic domain, CyPet-SUMO1-YPet FRET cleavage. inhibition, % at 10 µM. 360,000 compounds, 0.21% hits. AID 624204;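 active = inhibition at least 30% at 10 µM, raw YFP signal under a set limit, fluorescence ratio 0.5 to 1.5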;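 also: 0% = enzyme with DMSO and 100% = no enzyme wells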
#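 Controls: no-enzyme wells low, DMSO-plus-enzyme wells high control. Test system: human recombinant His6-tagged SENP1 catalytic domain enzyme. Reagent: SFCypet-SUMO1-SFYpet FRET protein substrate, 25 nM final. Doses: one dose per compound, 10 µM, 0.5% DMSO. Detection: FRET, CFP and YFP emission. Timing: 50 min reaction at room temperature.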
# H9c2 protect – modulators protecting cardiomyocytes from myocardial damage; H9c2 cardiomyocytes, H2O2 injury protection, ATPLite, 2 h; protection from H2O2 cell death, % at 20 µM; 360,000 compounds, 0.63% hits; AID 588492;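 active = compounds giving at least 50% protection of heart cells from peroxide-induced death in the single-dose screen, raw or plate-pattern-corrected value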;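 also: 0% = DMSO wells with peroxide and 100% = DMSO wells without peroxide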
# HNF4A DNA FP – change in binding of human HNF4 alpha to DNA; AID 1224865; P41235; HNF4a-FITC DNA binding, fluorescence polarization, 1 h; 360,000 compounds, 0.3% hits; activity change, % at 10 µM; in the data active = activity change above about 30%, passing the limit was not always enough
# DSG3 Ab inh – inhibitors of pemphigus antibody binding to human desmoglein-3; P32926; binding (percent of control), % at 10 µM; 310,000 compounds, 0.48% hits; DSG3-coupled beads, scFv-anti-DSG3-GFP binding, flow cytometry; stronger effect = lower value;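 active = binding more than 3 SD below its plate's average and above zero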
# Granule exo inh – lytic granule exocytosis inhibition; TALL-104 LAMP-1 surface exposure, flow cytometry; cells stimulated with thapsigargin and PMA; inhibition, % at 10 µM; 360,000 compounds, 0.66% hits; AID 651702;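 active = inhibition above about 55%, limit read from the data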
# Myeloid diff MLP – compounds promoting myeloid differentiation; ER-HoxA9 myeloid progenitors, lysozyme-GFP differentiation, flow cytometry; calls only at 10 µM; 360,000 compounds, 1% hits;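 active = normalized GFP-positive differentiation at or above the plate's own cutoff, the solvent-only control mean plus 3 SD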;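 also: cells exposed to compound for four days before flow analysis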
# Myeloid diff CP1 – promotes myeloid progenitor differentiation; 2,300 compounds, 2% hits; shares compounds with Myeloid diff MLP; calls only; ER-HoxA9 myeloid progenitors, GFP/Mac1 double-positive flow;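 active = share of green or green-and-red cells above 9 and 9% in run 1 or 4 and 3% in run 2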
# GFP autofluor – flagged as fluorescent in myeloid differentiation counter-screen; shares compounds with Myeloid diff MLP; ER-HoxA9 myeloid progenitors, no estrogen, GFP autofluorescence flow cytometry; vehicle wells 0%, positive control 100%; fluorescence response, % (no concentration beside the values); 2,300 compounds, 7.4% hits;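 active = over 5% cells positive for green fluorescent reporter, or over 2% positive for both it and APC stain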;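 also: range taken on the double positive population between DMSO and positive control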
# * hit, by the source's call; i = inactive; nt = not tested or not shown; + = active, no number.
SMILES,SENP1 inh,H9c2 protect,HNF4A DNA FP,DSG3 Ab inh,Granule exo inh,Myeloid diff MLP,Myeloid diff CP1,GFP autofluor
CCc1cc(=O)oc2cc(C)cc(OC(C)C(=O)NCc3ccccn3)c12 (centres undefined),-0.9,1.7,-0.1,108.4,6.3,i,nt,nt
COc1ccc(O)c(C(=O)c2cnn(-c3ccccn3)c2)c1,-7.1,-0.5,1.5,109.7,-15.1,i,nt,nt
CCc1ccc(NC(=O)CCc2nnc3ccc(N4CCCC4)nn23)cc1,0.8,1.7,0.2,78.0,14.1,i,nt,nt
OC(CNc1ccccc1)COc1ccc(OCC(O)CNc2ccccc2)cc1 (centres undefined),-0.7,-20.2,1.2,78.7,4.6,+,i,1.1
Cc1cc(=O)[nH]c(SCCOc2cccc(C(F)(F)F)c2)n1,1.9,-3.1,-2.4,119.4,1.9,nt,i,3.4
c1ccc(COc2ccc(OCCn3cncn3)cc2)cc1,-10.7,-11.3,-1.8,91.9,5.4,i,i,0.0
O=C(COc1ccc(-n2cnnn2)cc1)Nc1ccc(F)c(F)c1,-0.7,-0.4,1.3,94.2,-11.2,i,i,0.4
CC1CCN(CCCNC(=O)c2cc3c(=O)n(C)c4ccccc4c3n2C)CC1,-10.6,9.4,2.6,107.8,4.5,i,i,0.0
Cc1cccc(CNc2ncnc3ccc(-c4cccnc4)cc23)c1,2.8,-10.3,5.4,98.8,12.1,+,i,0.3
COc1cc(CNCCc2c[nH]c3ccccc23)ccc1OCc1ccccc1F,-0.4,1.1,-1.1,101.8,-2.9,i,nt,nt
CC(=O)c1ccc(S(=O)(=O)N2CCN(C(=O)c3ccc(-n4nc(C)c(Cl)c4C)cc3)CC2)cc1,0.5,-12.2,1.8,nt,1.6,i,i,0.0
Cc1ccc(S(=O)(=O)N(C)C)cc1NC(=S)NCCc1ccccn1,0.0,-2.1,-3.2,106.5,-2.4,i,i,0.3
O=[N+]([O-])c1ccc(/C=C/c2nc3ccc([N+](=O)[O-])cc3[nH]2)cc1,5.4,-2.4,-1.1,90.0,4.0,+,i,0.0
CSc1cccc(CN2CCC(CO)(Cc3cccc(C(F)(F)F)c3)CC2)c1,0.2,-2.9,2.2,111.8,5.0,i,nt,nt
Cc1cnc(NC(=O)CSc2ccccc2)s1,-0.6,-3.0,2.3,106.6,8.1,+,i,0.0
O=C(NCCc1c[nH]c2ccccc12)c1ccc([N+](=O)[O-])o1,-19.4,-17.3,7.0,98.0,2.9,+,i,1.1
O=C(N/N=C/CCc1ccccc1)c1ccc(CN2c3cccc4cccc(c34)S2(=O)=O)cc1,-2.1,2.6,0.2,95.5,-1.5,i,i,0.4
O=C1c2ccccc2C(=O)C1Cc1cccc2ccccc12,0.6,0.6,4.9,i,26.3,i,i,0.0
Cn1c(Cc2ccccc2)nnc1SCC(=O)Nc1ccccc1N1CCOCC1,-2.0,9.6,-0.5,107.1,-0.9,i,i,0.2
C[n+]1c(/C=C/c2ccc3c(c2)OCO3)ccc2ccccc21,4.6,-12.5,-0.3,101.6,-0.9,i,+,0.0
CCCCc1c(C(=O)O)cc(OC)cc1C(=O)O,-0.3,-10.5,1.4,102.6,0.6,i,nt,nt
CCOC(=O)c1c(C)[nH]c(C(=O)N/N=C\c2ccccc2Cl)c1C,2.0,-1.9,0.1,102.8,-0.6,i,i,0.0
Cc1ccc(C)c(N2CCN(C(=O)Cc3ccc(NC4=NC5CS(=O)(=O)CC5S4)cc3)CC2)c1 (centres undefined),4.2,1.6,-1.7,104.1,3.5,i,nt,nt
O=c1nc(-c2ccccc2)cc(C(F)(F)F)[nH]1,3.1,7.0,1.9,100.6,-1.6,i,nt,nt
NNC(=O)c1ccc(CSc2cccc3cccnc23)cc1,0.5,-6.1,0.3,85.8,-1.2,i,i,0.3
SMILES,SENP1 inh,H9c2 protect,HNF4A DNA FP,DSG3 Ab inh,Granule exo inh,Myeloid diff MLP,Myeloid diff CP1,GFP autofluor
Clc1cnc(Nc2cccnc2)c(Cl)c1,1.8,-4.5,1.4,nt,0.9,i,nt,nt
CC(C)c1ccc(NC(=O)C2(C)Cc3c(-c4ccc5c(c4)OCO5)ccnc3O2)cc1 (centres undefined),0.1,-7.2,3.5,nt,-0.3,i,nt,nt
CCCn1c(NC(=O)CCS(=O)(=O)c2ccc(C)cc2)nc2ccccc21,-32.9,5.6,18.2,162.3,2.1,+,i,27.4*
CC(=O)c1sc(NC(=O)CCS(=O)(=O)c2ccc(C)cc2)nc1C,-0.7,0.5,1.1,105.5,3.7,i,i,0.0
CCCCN1CC(COCc2ccccc2)Oc2cccc(N3CCCC3)c2S1(=O)=O (centres undefined),-0.5,-8.6,-0.4,116.6,-1.9,i,i,0.0
CCOC(=O)C1CCN(C(=O)c2cccc(C(=O)N3CCC(C(=O)OCC)CC3)c2)CC1,-0.8,1.7,-3.8,nt,-1.5,i,nt,nt
Cc1ccc(S(=O)(=O)N2C[C@@H]3CCCC[C@@H]3[C@@H](C)[C@H]2c2cn(Cc3ccccc3)c3ncccc23)cc1,0.7,-23.0,0.3,94.0,0.9,i,i,0.0
Cc1ccc2c(c1)c1c3n2CCNC3CCC1 (centres undefined),1.7,7.7,4.2,111.2,8.7,i,nt,nt
Cc1cc(C(=O)NC2CCCc3c2cnn3-c2cccc(C)c2C)no1 (centres undefined),-1.8,-9.8,4.4,101.4,-7.9,+,i,3.8
O=c1[nH][nH]c2c1C(c1ccc(F)cc1)OC(CCc1ccccc1)C2 (centres undefined),0.5,nt,1.4,nt,12.8,i,nt,nt
COc1cc2cc(C#N)c(SCC(=O)N3CCOCC3)nc2cc1OC,-18.5,12.7,1.9,103.5,5.5,i,nt,nt
Cn1ccnc1SCC(=O)Nc1cc(C(F)(F)F)ccc1N1CCOCC1,0.7,3.1,1.7,106.9,-0.5,i,i,0.0
CNc1ccc(C(O)(C(F)(F)F)C(F)(F)F)cc1C(O)(C(F)(F)F)C(F)(F)F,0.7,-1.9,1.5,nt,19.2,+,i,0.9
CCCCc1nn(-c2cc(Cl)ccc2OC)c2c1C(=O)CC(C)(C)C2,3.1,-25.2,0.3,102.6,2.6,i,i,0.9
CN(C(=O)C(C)(C)C)[C@H]1C[C@H]2c3[nH]c4ccccc4c3CCN2C(=O)[C@H]1CO,-63.8,9.7,-115.2,109.3,-3.2,i,i,2.3
O=c1oc2ccc(Cl)cc2nc1/C=C(\O)c1ccco1,-0.3,0.2,12.9,nt,-3.3,+,i,0.0

# From PubChem BioAssay
